Calls of active or inactive are those of the source.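 Rule for the calls, unless noted: active = primary screen active whose calcium signal fell more than 3 SD beyond the full-serotonin control mean in both duplicate plates; inactive = the rest.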
Tested on: not listed separately
Experiment: serotonin-gated TRPC4 signal block – cell-based, second counter screen, HEK293 TRPC4/5HT1a, Fluo-4, counter-screen for TRPC4 inhibitor project, confirmation (AID 434978);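 note: serotonin given first at submaximal then at maximal dose after compound preincubation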
Conditions: Fluo-4 calcium flux, at 10 µM, serotonin added to trigger calcium flux; active compounds read high
How it was run: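 System: HEK293 line stably carrying TRPC4 plus 5HT1a receptor; benchmarks: maximal serotonin stimulation controls; measured by: Fluo-4 calcium flux, kinetic fluorescence; reagent: sequential submaximal then ECmax serotonin stimulation; times: compound 110 s, submaximal serotonin 110 s, ECmax serotonin read 110 s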
For `COc1ccc(-n2nc(C(=O)NCC(=O)NCCCN3CC(C)CC(C)C3)c3ccccc3c2=O)cc1Cl` (stereo not given), the outcome was “inactive”.
With `Cc1cc(OCC(=O)N(C(C)C)C(C)C)cc(C)c1Br` the outcome was “inactive”.
For `CCCCCCn1c(N2CCN(c3ccccc3)CC2)nc2c1c(=O)n(C)c(=O)n2C`, the outcome was “inactive”.
With `CCC(=O)NC(C)C(c1cccs1)N1CCN(c2ccccc2)CC1` (stereo not given) the outcome was “inactive”.
For `Cc1ccc(-c2nnc(N3CCC(C)CC3)c3ccccc23)cc1C`, the outcome was “inactive”.
For `Cc1cc(C(C)(C)C)c(O)c(C)c1CC1=NCCN1`, the outcome was “inactive”.
In the case of `Cc1sc2ncnc(NCC(c3ccccc3)N(C)C)c2c1C` (stereo not given), the outcome is reported as “inactive”.
For `O=C(NCc1ccccc1)C1=C[C@H](c2ccc(Br)cc2)C[C@H](OCc2ccc(CO)cc2)O1`, the outcome was “inactive”.
For `O=C(Nc1ccccc1)C1=C[C@H](C2CCCCC2)C[C@H](OCc2ccc(CO)cc2)O1`, the outcome was “inactive”.
With `Cc1ccc(S(=O)(=O)N2CCC(N3CCN(C)CC3)CC2)cc1Cl` the outcome was “inactive”.
For `Cc1cc(OCC(=O)NC2CCCCC2)ccc1Cl`, the outcome was “inactive”.
With `O=[N+]([O-])c1ccc(/C=N/Nc2nc(N3CCCCC3)nc(N3CCCCC3)n2)o1` the outcome was “inactive”.
With `Cc1cccc(/C=N/NC(=O)c2cccc(Cl)c2)n1` the outcome was “inactive”.
For `S=C(NCCc1ccccn1)NC1CCCCC1`, the outcome was “inactive”.
In the case of `Cc1cccc(Cc2c(C)nc3c(C(=O)NCc4ccco4)cnn3c2C)c1`, the outcome is reported as “inactive”.
In the case of `Cc1ccc(Cn2c(=N)c(C(=O)NC3CCCC3)cc3c(=O)n4ccccc4nc32)cc1`, the outcome is reported as “inactive”.
With `COC(=O)[C@@]12CCCCN1[C@H](c1ccc(-c3cccc(Cl)c3)c(OC)c1)[C@H]1C(=O)N(C)C(=O)[C@H]12` the outcome was “inactive”.
For `CC1=C(C(=O)NCc2ccccc2)C(c2cc(Br)cc(Br)c2OC(C)C)NC(=O)N1` (stereo not given), the outcome was “inactive”.
For `CC1Cc2ccccc2N1C(=O)CSc1nc2c(c(=O)n(C)c(=O)n2C)n1Cc1ccc(F)cc1` (stereo not given), the outcome was “inactive”.
In the case of `CCN1CCN(c2ccc(S(=O)(=O)N3CCOCC3)cc2NC(=O)c2ccccc2OC(F)F)CC1`, the outcome is reported as “inactive”.
With `O=C1C(Cl)=C(Nc2cccc(O)c2)C(=O)N1Cc1ccccc1` the outcome was “inactive”.
In the case of `O=C(NCc1ccccc1)C1=C[C@H](c2ccc(C(F)(F)F)cc2)C[C@H](OCc2ccc(CO)cc2)O1`, the outcome is reported as “inactive”.
In the case of `COc1ccc(C)c(NC(=O)NCCc2cnc[nH]2)c1`, the outcome is reported as “inactive”.
For `CN(C)CCNc1ccc(Cl)cc1[N+](=O)[O-]`, the outcome was “inactive”.
For `CCn1c(O)c(N=NC(=O)c2cccc(S(=O)(=O)N3CCCCC3)c2)c2ccccc21`, the outcome was “inactive”.
With `Cc1onc(-c2ccccc2)c1C(=O)NNC(=S)NC(=O)c1ccc2c(c1)OCO2` the outcome was “inactive”.
In the case of `COc1ccc(Cl)cc1C(=O)NCCN(C)C`, the outcome is reported as “inactive”.
In the case of `O=C1NCN(c2ccccc2)C12CCN(CCCC(c1ccc(F)cc1)c1ccc(F)cc1)CC2`, the outcome is reported as “inactive”.
With `Cc1ccc(/C=N/NC(=O)NC2CCCCC2)o1` the outcome was “inactive”.
For `O=C(Nc1cccc(Cl)c1)c1cnn2cccnc12`, the outcome was “inactive”.
With `COc1c(C)cc(C(=O)C2CCCN(Cc3cccc4nccnc34)C2)cc1C` (stereo not given) the outcome was “inactive”.
With `O=C(c1cccc([N+](=O)[O-])c1)N1CCCC(C(=O)N2CCCCCC2)C1` (stereo not given) the outcome was “inactive”.
For `CCOc1ccc(-n2c(SCC(=O)O)nc3sc4c(c3c2=O)CCCC4)cc1`, the outcome was “inactive”.
With `Cc1cc(-c2ccc(C)c(S(=O)(=O)N3CCN(C(=O)c4ccco4)CC3)c2)on1` the outcome was “inactive”.
In the case of `O=C(NC1CCN(Cc2ccccc2)CC1)C12CC3CC(CC(C3)C1)C2`, the outcome is reported as “inactive”.
With `Cc1cccc(/C=N/NC(=O)c2cc(Br)ccc2O)n1` the outcome was “inactive”.
With `C1CCN(c2nc(N3CCCC3)nc(N3CCNCC3)n2)C1` the outcome was “inactive”.
In the case of `CNc1nc(N2CCc3ccccc32)ncc1F`, the outcome is reported as “inactive”.
For `Cc1cccc(Cn2c(N3CCN(c4ccccc4)CC3)nc3c2c(=O)n(C)c(=O)n3C)c1`, the outcome was “inactive”.
For `O=C(Nc1cccc(Cl)c1)N1CCN(C/C=C/c2ccccc2)CC1`, the outcome was “inactive”.

Tested on: TRPC4 (mouse), co-expressed with 5HT1a in HEK293
Experiment: enhancement of serotonin-evoked TRPC4 response – cell-based, second counter screen, HEK293 TRPC4/5HT1a, Fluo-4, counter-screen for TRPC4 potentiator project, confirmation (AID 434979;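 active = signal rise over 3 SD above mean of control wells given weak agonist, in both repeats and first screen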)
Conditions: Fluo-4 calcium flux, at 10 µM, serotonin added at its EC20 dose; active compounds read high
With `COc1ccc(-n2nc(C(=O)NCC(=O)NCCCN3CC(C)CC(C)C3)c3ccccc3c2=O)cc1Cl` (stereo not given) the outcome was “inactive”.
In the case of `Cc1cc(OCC(=O)N(C(C)C)C(C)C)cc(C)c1Br`, the potentiation is reported as 31.9% (active).
In the case of `CCCCCCn1c(N2CCN(c3ccccc3)CC2)nc2c1c(=O)n(C)c(=O)n2C`, the potentiation is reported as 81% (active).
With `CCC(=O)NC(C)C(c1cccs1)N1CCN(c2ccccc2)CC1` (stereo not given) the outcome was “inactive”.
With `Cc1ccc(-c2nnc(N3CCC(C)CC3)c3ccccc23)cc1C` the potentiation was 60.2% (active).
In the case of `Cc1cc(C(C)(C)C)c(O)c(C)c1CC1=NCCN1`, the outcome is reported as “inactive”.
With `Cc1sc2ncnc(NCC(c3ccccc3)N(C)C)c2c1C` (stereo not given) the outcome was “inactive”.
For `O=C(NCc1ccccc1)C1=C[C@H](c2ccc(Br)cc2)C[C@H](OCc2ccc(CO)cc2)O1`, the potentiation was 97.6% (active).
With `O=C(Nc1ccccc1)C1=C[C@H](C2CCCCC2)C[C@H](OCc2ccc(CO)cc2)O1` the potentiation was 124% (active).
With `Cc1ccc(S(=O)(=O)N2CCC(N3CCN(C)CC3)CC2)cc1Cl` the potentiation was 34.5% (active).
In the case of `Cc1cc(OCC(=O)NC2CCCCC2)ccc1Cl`, the potentiation is reported as 97.2% (active).
In the case of `O=[N+]([O-])c1ccc(/C=N/Nc2nc(N3CCCCC3)nc(N3CCCCC3)n2)o1`, the potentiation is reported as 59.2% (active).
With `Cc1cccc(/C=N/NC(=O)c2cccc(Cl)c2)n1` the potentiation was 83.4% (active).
With `S=C(NCCc1ccccn1)NC1CCCCC1` the outcome was “inactive”.
In the case of `Cc1cccc(Cc2c(C)nc3c(C(=O)NCc4ccco4)cnn3c2C)c1`, the potentiation is reported as 58.9% (active).
In the case of `Cc1ccc(Cn2c(=N)c(C(=O)NC3CCCC3)cc3c(=O)n4ccccc4nc32)cc1`, the potentiation is reported as 41.6% (active).
For `COC(=O)[C@@]12CCCCN1[C@H](c1ccc(-c3cccc(Cl)c3)c(OC)c1)[C@H]1C(=O)N(C)C(=O)[C@H]12`, the potentiation was 52.4% (active).
For `CC1=C(C(=O)NCc2ccccc2)C(c2cc(Br)cc(Br)c2OC(C)C)NC(=O)N1` (stereo not given), the potentiation was 11.7% (active).
In the case of `CC1Cc2ccccc2N1C(=O)CSc1nc2c(c(=O)n(C)c(=O)n2C)n1Cc1ccc(F)cc1` (stereo not given), the potentiation is reported as 67.1% (active).
For `CCN1CCN(c2ccc(S(=O)(=O)N3CCOCC3)cc2NC(=O)c2ccccc2OC(F)F)CC1`, the outcome was “inactive”.
In the case of `O=C1C(Cl)=C(Nc2cccc(O)c2)C(=O)N1Cc1ccccc1`, the potentiation is reported as 20.8% (active).
For `O=C(NCc1ccccc1)C1=C[C@H](c2ccc(C(F)(F)F)cc2)C[C@H](OCc2ccc(CO)cc2)O1`, the potentiation was 111% (active).
For `COc1ccc(C)c(NC(=O)NCCc2cnc[nH]2)c1`, the outcome was “inactive”.
With `CN(C)CCNc1ccc(Cl)cc1[N+](=O)[O-]` the potentiation was 8.91% (active).
With `CCn1c(O)c(N=NC(=O)c2cccc(S(=O)(=O)N3CCCCC3)c2)c2ccccc21` the potentiation was 6.79% (active).
With `Cc1onc(-c2ccccc2)c1C(=O)NNC(=S)NC(=O)c1ccc2c(c1)OCO2` the outcome was “inactive”.
With `COc1ccc(Cl)cc1C(=O)NCCN(C)C` the potentiation was 13.6% (active).
With `O=C1NCN(c2ccccc2)C12CCN(CCCC(c1ccc(F)cc1)c1ccc(F)cc1)CC2` the outcome was “inactive”.
In the case of `Cc1ccc(/C=N/NC(=O)NC2CCCCC2)o1`, the potentiation is reported as 69.9% (active).
For `O=C(Nc1cccc(Cl)c1)c1cnn2cccnc12`, the potentiation was 43% (active).
For `COc1c(C)cc(C(=O)C2CCCN(Cc3cccc4nccnc34)C2)cc1C` (stereo not given), the outcome was “inactive”.
For `O=C(c1cccc([N+](=O)[O-])c1)N1CCCC(C(=O)N2CCCCCC2)C1` (stereo not given), the outcome was “inactive”.
In the case of `CCOc1ccc(-n2c(SCC(=O)O)nc3sc4c(c3c2=O)CCCC4)cc1`, the potentiation is reported as 16.4% (active).
With `Cc1cc(-c2ccc(C)c(S(=O)(=O)N3CCN(C(=O)c4ccco4)CC3)c2)on1` the potentiation was 54.2% (active).
With `O=C(NC1CCN(Cc2ccccc2)CC1)C12CC3CC(CC(C3)C1)C2` the outcome was “inactive”.
In the case of `Cc1cccc(/C=N/NC(=O)c2cc(Br)ccc2O)n1`, the potentiation is reported as 100% (active).
With `C1CCN(c2nc(N3CCCC3)nc(N3CCNCC3)n2)C1` the potentiation was 18.4% (active).
With `CNc1nc(N2CCc3ccccc32)ncc1F` the potentiation was 103% (active).
For `Cc1cccc(Cn2c(N3CCN(c4ccccc4)CC3)nc3c2c(=O)n(C)c(=O)n3C)c1`, the potentiation was 59.2% (active).
With `O=C(Nc1cccc(Cl)c1)N1CCN(C/C=C/c2ccccc2)CC1` the potentiation was 19.8% (active).

Reference: PubChem BioAssay
